High-throughput results as filed in PubChem.
An excerpt weighted towards active compounds, which were near 1.7% of everything screened.
FN deposit inh – inhibitors of fibronectin matrix deposition, primary screen, AH1F cells, Alexa488-fibronectin fluorescence, plate reader | actives 0.086% (n = 350,000) | inhibition, % at 12.6 µM | AH1F fibroblasts, overnight | AID 743247, 2014;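 active = mean inhibition across replicates of 30% or more, regardless of how many single replicates reach that level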;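 note: positive control wells lacked labelled fibronectin entirely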
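Schedule: 1 h cell adhesion before compound, then overnight fibronectin incubation; test system: AH1F fibroblast monolayer depositing Alexa488-labelled fibronectin into matrix; quantity: 10000 AH1F cells per well; probe or stimulus: fluorescent fibronectin at 24 nM final; signal: fluorescence, ex 485 nm, em 525 nm; evaluation: percent inhibition as loss of matrix-bound fibronectin fluorescence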
CSC inhib – cancer stem cell viability inhibitors, primary screen, luminescence; cancer stem cell-like cells viability; inhibition, % at 7.5 µM; actives 1.1% (n = 300,000); in the data active = inhibition above about 75%; tested in HMLE shEcad cells
PfHsp90 yeast 2 – growth inhibition of PfHsp90-expressing yeast, primary screen, antimalarial PfHsp90 inhibitor project, S. cerevisiae, BacTiter-Glo luminescence, single point, set 2; BacTiter-Glo ATP, 48 h; yeast lacking PDR1 and PDR3 efflux regulators; actives 0.32% (n = 310,000); inhibition, % at 9.4 µM;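 active = every replicate shows inhibition above about 80%, whatever the replicate mean, limit read from the data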;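 note: 0% = DMSO neutral controls and 100% = 20 µM radicicol positive controls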
Rtt109 Vps75 – inhibitors of C. albicans Rtt109/Vps75 HAT, primary screen, biochemical, ThioGlo CoA-SH fluorescence, plate reader; actives 0.16% (n = 330,000); inhibition, % at 34.9 µM; Histone acetyltransferase RTT109 (Candida albicans (strain SC5314 / ATCC MYA-2876)), …; AID 540336, 2011; purified Rtt109/Vps75, 4 h;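 active = inhibition of at least 50% in every replicate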
Target sequence (Q5AAJ8 whole entry, looked up): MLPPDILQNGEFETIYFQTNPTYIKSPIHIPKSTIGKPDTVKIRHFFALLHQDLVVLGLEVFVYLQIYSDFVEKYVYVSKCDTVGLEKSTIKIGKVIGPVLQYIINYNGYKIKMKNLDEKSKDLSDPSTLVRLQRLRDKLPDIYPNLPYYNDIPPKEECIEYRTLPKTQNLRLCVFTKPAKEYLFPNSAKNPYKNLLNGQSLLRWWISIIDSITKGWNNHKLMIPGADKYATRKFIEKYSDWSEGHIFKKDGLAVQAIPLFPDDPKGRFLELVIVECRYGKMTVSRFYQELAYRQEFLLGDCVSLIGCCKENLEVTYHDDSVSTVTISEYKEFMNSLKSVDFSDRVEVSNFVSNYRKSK
PglD inh – C. jejuni PglD acetyltransferase inhibitors, primary screen, biochemical, DTNB colorimetric, single point; actives 0.098% (n = 360,000); purified PglD enzyme, DTNB colorimetric CoA detection; UDP-N-acetylbacillosamine N-acetyltransferase PglD (Campylobacter jejuni); inhibition, % at 12.5 µM; AID 602405, 2012; in the data active = inhibition above about 16%, passing the limit was not always enough
SKKanGAS inh – S. pyogenes SKKanGAS growth inhibitors in kanamycin, primary screen, streptokinase expression inhibitor project, SKKanGAS strain, BacTiter-Glo luminescence; AID 1662, 2009; 6 h; actives 1.3% (n = 300,000); inhibition, % at 7.5 µM;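 active = mean replicate score, as percent of positive control median, at least 50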;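 note: strain carries kanamycin resistance gene driven by streptokinase promoter and grows in 40 µg/ml kanamycin; loss of luminescence reflects streptokinase promoter inhibition or plain growth inhibition; 0% = median of DMSO wells and 100% = positive control at its reference dose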
Numbers without * were called inactive; ? = inconclusive; · = no result given.

SMILES | FN deposit inh | CSC inhib | PfHsp90 yeast 2 | Rtt109 Vps75 | PglD inh | SKKanGAS inh
CC(=O)Oc1cc2c3c(c1)/C(=C1/SC(=S)NC1=O)C(=O)N3C(C)(C)C=C2C | -9 | 16 | -7 | 3 | · | 82*
N#C/C(=C(/O)c1ccc([N+](=O)[O-])o1)c1nc2ccccc2[nH]1 | 3 | 60 | -2 | -16 | · | 72*
O=C1c2[nH]nc(-c3ccccc3O)c2C(c2cccc(Cl)c2)N1Cc1ccco1 (stereo not drawn) | -16 | 92* | · | 24 | 1 | 50*
CCOc1ccc(NC(=O)c2c(NC(=O)CNCCN3CCOCC3)sc3c2CCC3)cc1 | · | 0 | -1 | 6 | 0 | 90*
O=C(NC1CCCCC1)N[C@H]1CC[C@H](CC(=O)N2CCOCC2)O[C@H]1CO | -4 | · | · | · | -2 | ·
COc1ccc(NC(=O)c2c(NC(=O)CNCc3ccco3)sc3c2CCC3)cc1 | · | -2 | -5 | -5 | 1 | 8
Cc1ccc(S(=O)(=O)Nc2ccc3c(c2)C(=O)N([C@H](C)CO)C[C@@H](C)[C@@H](CN(C)Cc2ccncc2)OCCCC[C@H](C)O3)cc1 | -1 | · | · | · | 9 | ·
O=C(O)CSc1cc(NS(=O)(=O)c2cccc([N+](=O)[O-])c2)c2ccccc2c1O | 10 | · | -1 | -45 | 3 | 11
C[C@@H]1CN([C@@H](C)CO)C(=O)c2cc(NC(=O)c3ccccc3)ccc2O[C@@H](C)CCCCO[C@@H]1CN(C)Cc1ccc2c(c1)OCO2 | · | · | · | · | 3 | ·
O=C(NCc1cccnc1)Nc1cc(Cl)cc(Cl)c1 | 2 | 1 | -9 | 10 | 14 | 54*
Cc1cccc(C(=O)NNC(=S)NC(=O)c2cccs2)c1 | 5 | -5 | -11 | -5 | -8 | 76*
Cc1nn(-c2ccccc2)c(Cl)c1/C=N/NC(=O)c1ccc(NS(=O)(=O)c2cccs2)cc1 | · | 9 | · | · | · | 72*
COc1cc(N=Nc2ccc3ccccc3c2)ccc1O | 1 | 93* | 110* | 0 | -7 | -6
O=c1c2cn[nH]c2nc(SCc2cc(=O)n3cc(Br)ccc3n2)n1-c1ccc(Br)cc1 | 8 | · | -14 | 4 | · | 25
S=C(Nc1ccc(Nc2ccccc2)cc1)NC1CCCCCC1 | 5 | 78* | -11 | -1 | · | 17
COCC#Cc1ccc2c(c1)O[C@@H](CN(C)C(=O)CC1CC1)[C@@H](C)CN([C@@H](C)CO)S2(=O)=O | -5 | · | · | · | 0 | ·
C[C@H](CO)N1C[C@H](C)[C@@H](CN(C)C(=O)NC2CCCCC2)Oc2ccc(NC(=O)Nc3cccc4ccccc34)cc2C1=O | 16 | · | · | · | -5 | ·
Cc1[nH]n(-c2ccccc2)c(=O)c1C(C[N+](=O)[O-])c1ccccc1Cl (stereo not drawn) | · | -6 | -52 | 14 | 0 | 6
CCC(C)NC(=O)C1CCN(S(=O)(=O)c2cc([N+](=O)[O-])ccc2Cl)CC1 (stereo not drawn) | 9 | 37 | 14 | 54* | · | 3
COc1ccc2oc(C(=O)OCC(=O)NC3(C#N)CCCC3)c(C)c2c1 | 3 | · | 3 | · | · | 53*
CC(=O)N(C)C[C@@H]1Oc2cc(C#Cc3ccc(F)cc3)ccc2S(=O)(=O)N([C@H](C)CO)C[C@@H]1C | · | · | · | · | 15 | ·
NNC(=O)CN1CCN(c2ncc(C(F)(F)F)cc2Cl)CC1 | -9 | -5 | 23 | 7 | · | -3
O=C(O)CCn1cc(/C=C/C(=O)c2ccc(Cl)cc2)c(-c2ccc(Br)cc2)n1 | 0 | 106* | -44 | 16 | · | ·
O=C(N/N=C/c1ccc(Cl)c([N+](=O)[O-])c1)c1cc(-c2ccc3c4c(cccc24)CC3)n[nH]1 | 0 | 136* | -43 | -1 | 0 | 17
Nc1nc2ccc(S(=O)(=O)N3CCCCC3)cc2s1 | -4 | -13 | -22 | 152* | 3 | -1
SMILES | FN deposit inh | CSC inhib | PfHsp90 yeast 2 | Rtt109 Vps75 | PglD inh | SKKanGAS inh
Cc1cc(Cl)c(S(=O)(=O)N2CCCC2)cc1OCC(N)=O | -6 | -10 | -3 | 50* | · | -6
Cc1ccc(-c2cc(-c3ccc(F)cc3)c(C#N)c(N)n2)o1 | 9 | 5 | 120* | · | -1 | -13
C[C@@H]1CN([C@@H](C)CO)C(=O)c2cc(C3=CCCCC3)cnc2O[C@@H]1CN(C)Cc1cccnc1 | 0 | · | · | · | -2 | ·
CC1=C/C(=N\OS(=O)(=O)c2ccccc2)C(C(C)C)=CC1=O | · | 62 | 104* | 0 | · | ·
Cc1noc(C)c1NC(=O)N[C@H]1CC[C@H](CC(=O)N2CCN(C)CC2)O[C@H]1CO | -11 | · | · | · | 2 | ·
Cc1ccc(/C=C/C(=O)c2ccccc2)cc1 | -13 | 5 | · | -3 | -7 | -9
COc1ccc2cc(C(=O)NCc3ccco3)c(=O)oc2c1 | · | 13 | 40 | -4 | 1 | -3
CCOc1ccc(-n2cc(-c3ccccc3)c3c(=S)nc[nH]c32)cc1 | -9 | 32 | -39 | 4 | -1 | 77*
CC(C)OCCCn1c(=NC(=O)c2ccncc2)c(C#N)cc2c(=O)n3ccccc3nc21 | · | -13 | 17 | 2 | 4 | -2
CC(C)NC(=O)Nc1ccc2c(c1)C(=O)N([C@@H](C)CO)C[C@H](C)[C@@H](CN(C)C(=O)c1ccccc1)OCCCC[C@H](C)O2 | · | · | · | · | 3 | ·
COc1cccc(Oc2cn[nH]c2-c2ccc(OC)cc2O)c1 | · | 35 | -57 | ? | 4 | 14
Cc1ccc(C(O)(C(=O)NNc2ccccn2)c2ccc(C)cc2)cc1 | -14 | 11 | 2 | 5 | 0 | 0
COCC(=O)Nc1ccc2c(c1)OC[C@@H](C)N(Cc1cncnc1)C[C@H](C)[C@H](OC)CN(C)C2=O | 1 | · | · | · | · | ·
C[C@H](CO)N1C[C@H](C)[C@H](CN(C)S(=O)(=O)c2cccs2)Oc2ccc(NC(=O)Cc3ccccc3)cc2C1=O | · | · | · | · | 3 | ·
COc1ccc(Nc2nc(-c3cccs3)nc3ccccc23)cc1 | 7 | 78* | -3 | 0 | -4 | 6
C[C@@]12C(=O)Nc3ccc(Cl)cc3C(=O)N1[C@H]1c3ccccc3OC[C@@H]1[C@@H]2c1ccccc1 | · | -17 | 107* | 0 | 3 | ·
COc1ccc(-c2c(C(F)(F)F)[nH]n3c(=O)cc(-c4ccccc4)nc23)cc1 | 0 | 92* | -12 | -3 | · | 56*
CCc1ccc2c(c1)C1(C(=O)N2)N2CCCC2C(C(=O)c2ccc3ccccc3c2)C12C(=O)Nc1ccccc12 (stereo not drawn) | -4 | 159* | 20 | -8 | · | 29
CO[C@H]1CN(C)C(=O)c2ccc(NC(=O)c3ccccc3F)cc2OC[C@H](C)N(C(=O)c2ccccc2F)C[C@@H]1C | 9 | · | · | · | -2 | ·
Cc1ccccc1C(=O)NCC(=O)OCC(=O)NC(C)C1CC2CCC1C2 (stereo not drawn) | -3 | -4 | 5 | 2 | -5 | ·
O=[N+]([O-])c1ccc(N/N=C/c2cn(-c3ccccc3)nc2-c2ccccc2)cc1 | · | 29 | 6 | 0 | 2 | 14
